Experiments:
[1] = Drug level in CD1 mouse plasma at 400 mg/kg, ip after 1 hr by LC-MS/MS analysis; type: ADME, organism-based
Method in brief: (§1)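 Male mice fasted overnight and given ip dose in 95% Miglyol 840/5% DMSO. Plasma precipitated 3:1 with acetonitrile plus internal standard. Brain homogenized 3:1 in PBS, then acetonitrile extraction. LC-MS/MS in MRM mode, standard curve 1 ng/mL–10 μg/mL. Ratio = mean tissue (ng/g) over mean plasma (ng/mL) concentration.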

[2] = Drug level in CD1 mouse brain at 400 mg/kg, ip after 2 hrs by LC-MS/MS analysis; type: ADME, organism-based; settings: read-out: Drug uptake; method in brief: as §1
[3] = biological target: Voltage-gated inwardly rectifying potassium channel KCNH2 (Homo sapiens, UniProt Q12809); experiment: Inhibition of human ERG
[4] = Cmax in CD1 mouse at 20 mg/kg, ip measured after 0.083 to 24 hrs by LC-MS/MS analysis; type: ADME, organism-based; set-up: dose 20 mg/kg, route intraperitoneal; settings: in vivo
Method in brief: (§2)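 Male CD-1 mice, 3 per route. Oral and ip at 20 mg/kg by gavage needle; iv at 5 mg/kg by tail vein. Vehicles were 20% DMA:40% PEG300:40% H2O for oral/iv and 5% DMSO:95% Neobee for ip. Blood sampled 0.083–24 h, plasma protein-precipitated with acetonitrile plus internal standard, LC-MS/MS (MRM). Non-compartmental analysis, linear trapezoidal AUC.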

[5] = Drug level corresponding to free EC50 in CD1 mouse at 200 to 400 mg/kg, ip by LC-MS/MS analysis; type: ADME, organism-based; settings: in vivo
[6] = Tmax in CD1 mouse at 20 mg/kg, ip measured after 0.083 to 24 hrs by LC-MS/MS analysis; type: ADME, organism-based; settings: in vivo
[7] = Drug level in CD1 mouse plasma at 400 mg/kg, ip after 0.5 hrs by LC-MS/MS analysis; type: ADME, organism-based; method in brief: as §1
Cytochrome P450 3A4 = Cytochrome P450 3A4 (Homo sapiens, UniProt P08684); experiment: Inhibition of CYP3A4 in human liver microsomes using isoform-specific probe substrates incubated for 15 to 30 mins by LC-MS/MS analysis; type: ADME
Method in brief: (§3)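 Pooled mixed-gender human liver microsomes 0.2 mg/mL in 100 mM potassium phosphate with 2 mM NADPH. Isoform-specific probe substrates near Km. Organic solvent ≤1% final. Incubated 37°C for 15–30 min, quenched with acetonitrile plus internal standard. Probe metabolites measured by LC-MS/MS; percent inhibition versus vehicle, IC50 by variable-slope sigmoid fit.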

[8] = Toxicity in CF1 mouse assessed as induction of discolored urine; settings: in vivo
Mus musculus = experiment: Anti-seizure activity in CF1 mouse assessed as attenuation of psychomotor seizures at stimulus intensities of 44 mA at 400 mg/kg, ip measured at 0.25 to 4 hrs by 6 Hz limbic seizure test relative to control; type: functional
Method in brief: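 Male CF-1 mice, n=8 per dose. 6 Hz, 3 s corneal stimulation at 32 or 44 mA. Compound given ip in miglyol840/DMSO (95%/5%). Time of peak effect found by testing at 0.25–4 h; dose-response run at that time. Protected if no stun, jaw/forelimb clonus, vibrissae twitching or Straub tail for ≥1 s. ED50 by Probit analysis.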

[9] = Oral bio availability in CD1 mouse at 20 mg/kg measured after 0.083 to 24 hrs by LC-MS/MS analysis; type: ADME, organism-based; settings: in vivo; method in brief: as §2
Cytochrome P450 2C9 = Cytochrome P450 2C9 (Homo sapiens, UniProt P11712); experiment: Inhibition of CYP2C9 in human liver microsomes using isoform-specific probe substrates incubated for 15 to 30 mins by LC-MS/MS analysis; type: ADME; method in brief: as §3
[10] = Drug level in CD1 mouse brain at 400 mg/kg, ip after 8 hrs by LC-MS/MS analysis; type: ADME, organism-based; settings: read-out: Drug uptake; method in brief: as §1
[11] = AUClast in CD1 mouse at 20 mg/kg, ip measured after 0.083 to 24 hrs by LC-MS/MS analysis; type: ADME, organism-based; set-up: time lower 0.083 hr, dose 20 mg/kg, time upper 24 hr, route intraperitoneal; settings: in vivo; method in brief: as §2
[12] = Drug reactivity with 2-mercaptoethanol measured over 24 hrs; type: physicochemical
[13] = Drug level in CD1 mouse plasma at 400 mg/kg, ip after 4 hrs by LC-MS/MS analysis; type: ADME, organism-based; method in brief: as §1
[14] = Toxicity in CF1 mouse assessed as induction of motor/sedative effects at 400 mg/kg, ip; type: organism-based; settings: in vivo
Method in brief: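 Rotarod at 6 rpm on the same animals immediately before 6 Hz stimulation, 1 h after ip dosing. A mouse falling three times within one minute was scored impaired.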

[15] = Toxicity in mouse HT22 cells assessed as inhibition of cell viability at 10 uM incubated for 48 hrs by Cell-titer-Blue dye based fluorescence spectrophotometry relative to control; set-up: species or system HT-22; settings: read-out: Activity
Method in brief: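 HT-22 cells in DMEM high glucose with 10% FBS, 2000 per well. Serially diluted compound added after 12 h, incubated 48 h. […] Background subtracted, normalized to control wells.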

[16] = Toxicity in CF1 mouse assessed as induction of lethargy; settings: in vivo
[17] = Toxicity in CF1 mouse assessed as induction of abdominal constriction measured at time of treatment by writhing test; settings: in vivo
[18] = Drug level in CD1 mouse brain at 400 mg/kg, ip after 4 hrs by LC-MS/MS analysis; type: ADME, organism-based; settings: read-out: Drug uptake; method in brief: as §1
[19] = Ratio of drug level in brain to plasma in CD1 mouse at 400 mg/kg, ip after 4 hrs by LC-MS/MS analysis; type: ADME, organism-based; settings: brain and plasma, read-out: BPR; method in brief: as §1
Danio rerio = organism: Danio rerio; experiment: Increase in ATP concentration in zebrafish at 1 uM incubated for 24 hrs by fluorometric ATP assay relative to control; type: functional
Method in brief: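 7 dpf zebrafish larvae, one per well, kept at 28.5°C for 24 h with compound in E3 buffer (DMSO stock). DMSO vehicle in control wells. Twelve fish per condition pooled, flash-frozen, homogenized in ATP buffer and centrifuged. ATP in the supernatant read by fluorescence at ex 535/em 587 nm, normalized to total protein (BCA), and expressed as nmole/mg relative to DMSO control. n = 7–13.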

[20] = Ratio of drug level in brain to plasma in CD1 mouse at 400 mg/kg, ip after 1 hr by LC-MS/MS analysis; type: ADME, organism-based; settings: brain and plasma, read-out: BPR; method in brief: as §1

Chain of Voltage-gated inwardly rectifying potassium channel KCNH2 (Q12809 whole entry): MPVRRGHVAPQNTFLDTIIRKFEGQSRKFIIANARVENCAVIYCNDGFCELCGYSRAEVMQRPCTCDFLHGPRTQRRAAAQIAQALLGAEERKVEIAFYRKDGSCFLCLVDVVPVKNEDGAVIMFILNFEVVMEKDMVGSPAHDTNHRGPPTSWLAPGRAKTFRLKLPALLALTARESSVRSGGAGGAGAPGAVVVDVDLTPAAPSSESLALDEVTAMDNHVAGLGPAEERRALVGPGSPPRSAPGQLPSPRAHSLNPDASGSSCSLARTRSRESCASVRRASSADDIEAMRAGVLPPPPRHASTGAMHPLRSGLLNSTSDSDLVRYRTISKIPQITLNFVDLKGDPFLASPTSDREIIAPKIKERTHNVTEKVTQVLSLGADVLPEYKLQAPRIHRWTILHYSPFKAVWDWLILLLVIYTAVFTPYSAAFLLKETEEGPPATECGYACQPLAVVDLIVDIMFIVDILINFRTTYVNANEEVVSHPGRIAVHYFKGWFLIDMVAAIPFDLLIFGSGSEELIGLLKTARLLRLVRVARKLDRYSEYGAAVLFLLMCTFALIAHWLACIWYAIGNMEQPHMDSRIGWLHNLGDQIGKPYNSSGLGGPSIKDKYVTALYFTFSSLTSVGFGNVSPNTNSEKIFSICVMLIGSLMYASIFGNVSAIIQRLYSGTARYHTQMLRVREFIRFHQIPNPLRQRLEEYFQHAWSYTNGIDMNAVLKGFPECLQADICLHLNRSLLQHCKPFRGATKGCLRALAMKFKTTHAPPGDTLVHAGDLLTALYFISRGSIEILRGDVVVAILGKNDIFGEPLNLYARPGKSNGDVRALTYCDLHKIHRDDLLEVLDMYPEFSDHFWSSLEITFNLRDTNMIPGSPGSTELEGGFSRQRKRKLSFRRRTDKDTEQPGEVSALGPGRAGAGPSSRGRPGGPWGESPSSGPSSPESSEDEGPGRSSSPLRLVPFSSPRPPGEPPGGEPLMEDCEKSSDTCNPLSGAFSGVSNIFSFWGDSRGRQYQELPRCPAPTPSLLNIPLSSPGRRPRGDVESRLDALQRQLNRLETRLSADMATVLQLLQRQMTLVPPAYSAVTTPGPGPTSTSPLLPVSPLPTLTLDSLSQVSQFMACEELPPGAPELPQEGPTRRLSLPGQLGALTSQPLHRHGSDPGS
Chain of Cytochrome P450 2C9 (P11712 whole entry, canonical isoform): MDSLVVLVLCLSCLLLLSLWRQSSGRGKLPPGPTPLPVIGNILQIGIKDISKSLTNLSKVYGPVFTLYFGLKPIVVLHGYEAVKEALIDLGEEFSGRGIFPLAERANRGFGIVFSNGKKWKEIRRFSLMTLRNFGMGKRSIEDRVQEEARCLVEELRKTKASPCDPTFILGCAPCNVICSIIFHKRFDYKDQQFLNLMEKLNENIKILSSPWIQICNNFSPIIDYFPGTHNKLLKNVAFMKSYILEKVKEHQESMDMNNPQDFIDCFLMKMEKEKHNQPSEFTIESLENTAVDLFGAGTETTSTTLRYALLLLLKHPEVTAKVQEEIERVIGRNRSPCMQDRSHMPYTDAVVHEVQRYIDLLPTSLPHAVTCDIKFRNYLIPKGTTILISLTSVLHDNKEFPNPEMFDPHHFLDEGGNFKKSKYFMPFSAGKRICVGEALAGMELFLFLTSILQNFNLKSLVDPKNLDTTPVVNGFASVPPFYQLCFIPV
Chain of Cytochrome P450 3A4 (P08684 whole entry, canonical isoform): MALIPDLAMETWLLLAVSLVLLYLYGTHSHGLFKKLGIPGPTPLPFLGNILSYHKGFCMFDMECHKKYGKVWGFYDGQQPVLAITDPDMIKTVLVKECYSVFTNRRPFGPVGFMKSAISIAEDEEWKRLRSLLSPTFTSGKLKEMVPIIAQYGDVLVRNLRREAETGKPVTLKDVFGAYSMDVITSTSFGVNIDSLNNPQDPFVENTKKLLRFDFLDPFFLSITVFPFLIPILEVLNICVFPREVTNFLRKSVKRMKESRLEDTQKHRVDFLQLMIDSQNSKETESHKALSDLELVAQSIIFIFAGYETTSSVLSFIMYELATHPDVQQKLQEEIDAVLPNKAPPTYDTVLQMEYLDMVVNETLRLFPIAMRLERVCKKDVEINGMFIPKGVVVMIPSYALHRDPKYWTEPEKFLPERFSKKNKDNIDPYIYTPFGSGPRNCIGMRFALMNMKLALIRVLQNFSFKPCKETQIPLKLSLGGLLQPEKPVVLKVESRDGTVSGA

## CC(C)CCNC1=CC(=O)c2ccccc2C1=O
[1]
  concentration at 1 h: 1.69 µg/mL
[2]
  concentration at 2 h: 4930 ng/g
[3]
  IC50: > 30 µM
[4]
  Cmax: 0.32 µg/mL
[5]
  Drug uptake(free): 123 nM
[6]
  Tmax: 1 h
[7]
  concentration at 0.5 h: 1.26 µg/mL
Cytochrome P450 3A4
  IC50: > 100 µM
[8]
  Activity: Toxic
Mus musculus
  Activity: 100%
[9]
  F: 35.9%
Cytochrome P450 2C9
  IC50: 29.3 µM
[10]
  concentration at 8 h: 2630 ng/g
[11]
  AUC(0-t): 1.72 µg·h/mL
[12]
  Drug metabolism: Metabolite_Notdetected
[13]
  concentration at 4 h: 3.74 µg/mL
[14]
  Activity: Non-Toxic
[15]
  inhibition at 48 h, 10 µM: 11.9%
[16]
  Activity: Toxic
[17]
  Activity: Toxic
[18]
  concentration at 4 h: 3760 ng/g
[19]
  Kp at 4 h: 1
Danio rerio
  Activity: 19%
[20]
  Kp at 1 h: 2.33
